Inconclusive results are not listed. Calls of active or inactive are those of the source.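 Rule for the calls, unless noted: active = RAM network inhibition above 8.4% in each of two replicates, 3 SD over the compound average; inconclusive = above 8.4% inhibition in only one replicate; inactive = 8.4% inhibition or less in each replicate.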
Tests used:
[1] = OD615 S. cerevisiae growth inhibition, permissive medium, pilot counter-assay, permissive growth control for S. cerevisiae lifespan shortening project (AID 705;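 active = growth inhibition above 25% in both replicates, a cutoff set 3 SD above the mean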); conditions: OD615, 24 h, at 10 µM, active compounds read high
How it was run: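 System: S. cerevisiae with engineered DeaD lifespan system / Measured by: absorbance (optical density) at 615 nm / Read-out: reduction in yeast growth (OD615) / Times: 4 h cell pre-growth, 24 h exposure at 30 °C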

[2] = Restrictive medium S. cerevisiae growth inhibition, OD615, pilot screen of yeast lifespan reduction project, restrictive growth control (AID 706;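 active = growth inhibition above a set limit, 3 SD over mean compound inhibition, in both replicates, cut at about 43% in these data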;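 note: modified DeaD lifespan yeast strain shifted to restrictive glucose medium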); conditions: OD615, 48 h, at 10 µM, active compounds read high
How it was run: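 System: Engineered S. cerevisiae DeaD strain | Buffer or medium: Glucose-based CSMM-D restrictive medium | Schedule: 4 h pre-incubation, 48 h exposure at 30 °C | Technique: Optical density at 615 nm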

[3] = viability gain of MRP-1-high H69AR cells under doxorubicin, pilot screen, MRP-1 activator project, CellTiter-Glo, duplicate (AID 807;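 active = viability increase at or above a cutoff of the median across tested compounds plus 3 SD, cut at about 8.5% in these data, passing the limit was not always enough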;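 note: compound pretreatment 18-22 h then 72 h combined with doxorubicin; 0% = doxorubicin alone and 100% = vehicle without doxorubicin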); conditions: H69AR viability with doxorubicin, CellTiter-Glo luminescence; at 10 µM; active compounds read high
[4] = inhibitors of the yeast RAM network, pilot screen, dse1pr::URA3 reporter, 5-FOA selection (AID 869;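 active = inhibition over a set limit, the all-compound mean plus 3 SD, in both replicate runs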;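 note: 0% = DMSO wells with no growth and 100% = 10 µM 1-NA-PP1 with full growth; RAM network block rescues cells from 5-FOA so hits raise OD615 growth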); conditions: S. cerevisiae dse1pr::URA3 5-FOA growth, OD615, 2 d; at 10 µM; active compounds read high; strain carries analog-sensitive mutant Cbk1 kinase
[5] = RAM signaling pathway blockade in yeast – S. cerevisiae, Pdr1DBD-CYC8 efflux-inhibited sensitized strain, primary screen (AID 1298);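 note: 0% = DMSO untreated cells without growth and 100% = 10 µM 1-NA-PP1 full growth; higher means more yeast growth rescued from 5-FOA killing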; conditions: S. cerevisiae cbk1-as DSE1-URA3 strain, 5-FOA growth OD615, 2 d; at 50 µM; active compounds read high
[6] = growth suppression of beta-catenin knockout HCT116, pilot screen, human colon tumor cells (AID 823;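 active = cell viability at or below a set limit in both duplicate runs, the limit being the all-compound median minus 4 SD, cut at about 23% in these data, passing the limit was not always enough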;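 note: 0% = wells killed by 20 µM Hyamine and 100% = untreated DMSO cell wells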); conditions: CellTiter-Glo, 60 h, at 10 µM, active compounds read low
[7] = growth suppression of PTEN-deleted HCT116, pilot screen, cell-based, HCT116 clonal line, CellTiter-Glo (AID 824;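 active = viability at or below 27.92% in each of two runs, the all-compound median minus 4 SD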;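 note: 0% = 20 µM Hyamine control and 100% = vehicle cell control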); conditions: 60 h, at 10 µM, active compounds read low

COc1ccc(S(=O)(=O)Cc2ccc(C(=O)N3CCN(c4ccc(Cl)cc4)CC3)o2)cc1
inactive: growth inhibition [1] 2.93% | growth inhibition [2] -3.86% | viability increase [3] -4.86% | inhibition [4] 0.375% | RAM network inhibition [5] 6.31%

CCn1c(=O)c(=O)[nH]c2cc(C(=O)NC3CCCc4ccccc43)ccc21 (configuration not stated)
inactive: growth inhibition [1] -2.89% | growth inhibition [2] -5.91% | viability increase [3] -5.19% | inhibition [4] 1.7% | RAM network inhibition [5] 3.67%

COc1cccc(C(=O)Nc2nnc(-c3ccc(Cl)cc3)o2)c1
inactive: growth inhibition [1] 2.17% | growth inhibition [2] 2.42% | viability increase [3] -3.33% | inhibition [4] 1.6% | RAM network inhibition [5] -1.16%

c1coc(CNc2c3c(nc4ccccc24)CCC3)c1
inactive: growth inhibition [1] -9.23% | growth inhibition [2] -0.365% | viability increase [3] -5.72% | inhibition [4] -0.205% | RAM network inhibition [5] 0.83%

Cn1c(C(=O)NC2CCCCCC2)cc2c(=O)n(C)c3ccccc3c21
inactive: growth inhibition [1] 1.31% | growth inhibition [2] -8.3% | viability increase [3] -6.4% | inhibition [4] 1.1% | RAM network inhibition [5] 2.31%

COc1ccc(Cl)cc1N1C(=O)C2CCCN2C1c1ccc(F)c(F)c1 (configuration not stated)
inactive: growth inhibition [1] -5.22% | growth inhibition [2] -6.92% | viability [6] 98.1% | viability [7] 92.7% | inhibition [4] 1.33% | RAM network inhibition [5] 6.15%

O=C(CCS(=O)(=O)c1ccccc1)Nc1nc2c(s1)CCCC2
inactive: growth inhibition [1] -16.6% | growth inhibition [2] -17.7% | viability increase [3] -8.89% | inhibition [4] 0.495% | RAM network inhibition [5] 3.5%

O=C(Nc1nnc(-c2cccs2)o1)c1cccc(Oc2ccccc2)c1
inactive: growth inhibition [1] 16.2% | growth inhibition [2] 24.4% | viability increase [3] -6.06% | inhibition [4] 1.83% | RAM network inhibition [5] 2.76%

CN(C)S(=O)(=O)c1ccc(S(=O)(=O)N2CCN(CCC#N)CC2)cc1
inactive: growth inhibition [1] -0.96% | growth inhibition [2] 2.05% | viability [6] 102% | viability [7] 101% | inhibition [4] 0.005% | RAM network inhibition [5] -1.81%

CN1C(=O)C(O)(CC(=O)c2ccccn2)c2cc(Br)ccc21 (configuration not stated)
inactive: growth inhibition [1] -0.08% | growth inhibition [2] 6.53% | viability increase [3] -7.14% | inhibition [4] 0.9% | RAM network inhibition [5] 3.11%

COc1ccc(NC(=O)NCCCN2CCN(c3cc(C)ccc3C)CC2)cc1
inactive: growth inhibition [1] -11.2% | growth inhibition [2] -19.5% | viability increase [3] -6.14% | inhibition [4] 0.485% | RAM network inhibition [5] 2.1%

COc1ccccc1C(=O)C(O)c1ccccc1OC (configuration not stated)
inactive: growth inhibition [1] -8.34% | growth inhibition [2] 0.335% | viability increase [3] 0.03% | viability [7] 94.4% | inhibition [4] 0.755% | RAM network inhibition [5] 5.17%

Cn1nc(-c2ccc(Cl)cc2)c2cc(C(=O)NCCN3CCOCC3)sc21
inactive: growth inhibition [1] -4.46% | growth inhibition [2] -5.2% | viability increase [3] -7.41% | inhibition [4] 0.45% | RAM network inhibition [5] -1.47%

CCOCCn1c(-c2ccc(OC)cc2)nc2ccccc21
inactive: growth inhibition [1] -16.9% | growth inhibition [2] -10.7% | viability [6] 93.6% | viability [7] 82.8% | inhibition [4] 1.63% | RAM network inhibition [5] 5.07%

CCOc1ccc(-c2cc(CCCC(=O)Nc3cccc(OC)c3)no2)cc1
inactive: growth inhibition [1] -6.04% | growth inhibition [2] 3.52% | viability increase [3] -5.12% | inhibition [4] 3.28% | RAM network inhibition [5] 0.05%

Cc1c(C(=O)NCc2ccc3c(c2)OCO3)oc2ccc(S(=O)(=O)N3CCCC3)cc12
inactive: growth inhibition [1] -2.78% | growth inhibition [2] -4.95% | viability increase [3] -0.63% | viability [7] 66.1% | inhibition [4] 1.78% | RAM network inhibition [5] 4.67%

CC1=C(C(=O)OCc2ccc3c(c2)OCO3)C(c2ccccc2)NC(=O)N1 (configuration not stated)
inactive: growth inhibition [1] -12% | growth inhibition [2] -9.41% | viability increase [3] -4.88% | inhibition [4] 1.81% | RAM network inhibition [5] 2.03%

CSc1nc2c(cnn2-c2ccc(C)c(C)c2)c(=O)[nH]1
inactive: growth inhibition [1] 3.89% | growth inhibition [2] 1.82% | viability increase [3] -8.82% | inhibition [4] 2.08% | RAM network inhibition [5] 0.57%

COc1cc(C(=O)N2CCN(c3ccc(C)cc3C)CC2)cc(OC)c1OC
inactive: growth inhibition [1] -4.88% | growth inhibition [2] 2.84% | viability increase [3] -5% | inhibition [4] 0.135% | RAM network inhibition [5] 4.77%

Cn1c(C(=O)N2CCC(C(=O)N3CCN(Cc4ccc5c(c4)OCO5)CC3)CC2)cc2sccc21
inactive: growth inhibition [1] -9.98% | viability increase [3] -2.38% | viability [6] 70.9% | viability [7] 71.1% | inhibition [4] 1.03% | RAM network inhibition [5] 3.95%

Cc1ccc(Cl)cc1N1CCN(C(=O)c2cc3c(=O)n(C)c4ccccc4c3n2C)CC1
inactive: growth inhibition [1] -2.52% | growth inhibition [2] 9.03% | inhibition [4] 1.74% | RAM network inhibition [5] 2.44%
active: viability [6] 20.4% | viability [7] 23.5%

— PubChem BioAssay
